# Experimental data as given in PMC7813200 (Neuro-oncology Advances, 2020).
# “Also recorded” adds a separate entry of the source.
# What was measured:
# MGG8 cells [1] = assay: cell viability WST-1, MGG8; assay type: cell-based, human; settings: 72 h
# MGG8 cells [2] = assay: cells in S phase, BrdU incorporation, MGG8; assay type: cell-based, human; settings: NOC 3 μM
# T98G cells [3] = assay: cells in S phase, BrdU incorporation, T98G; assay type: cell-based, human
# tubulin = tubulin assembly, pelleting assay; assay type: biochemical; settings: compared to ST-360
# Summary of the method: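 Tubulin assembly assessed by pelleting assay, with release of free tubulin measured. Mean ± SEM from 3 to 5 experiments.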
# [4] = pharmacokinetics, plasma and brain by LC-MS; assay type: in vivo, mouse
# [5] = test system: six human glioma cell lines (SF-268, SF-295, SF-539, SNB-19, SNB-75, U251); assay: NCI-60 cell line panel, six glioma lines; assay type: cell-based; settings: read-out: IC50s (growth inhibition, TGI50 in Figure 2A)
# [6] = test system: PD-glioma isolates (proneural, mesenchymal, classical, MGG8); assay: viability of PD-glioma isolates; assay type: cell-based; settings: Homo sapiens, read-out: IC50, antitumor activity (viability, WST-1)
# [7] = test system: COLO205 cell-derived subcutaneous xenografts; assay: COLO205 xenograft flank tumor model; assay type: in vivo, mouse
# COLO205 cells = assay: NCI-60 cancer cell panel, COLO205; assay type: cell-based; settings: Homo sapiens, COLO 205
# PDGFB-glioma = assay: RCAS/tv-a PDGFB glioma mouse model; assay type: in vivo; settings: for tumor density by olig-2 immunostaining: each arm at its regimen (ST-401 regimen 2; TMZ 50 mg/kg); for necrotic area: end-stage histopathology, each arm at its regimen
# HCT116 cells = assay: live cell imaging of MT assembly rates; assay type: cell-based, human
# Summary of the method: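 HCT116 cells expressing EB1-GFP to label growing microtubule ends. Imaged at a single Z-plane at 500-ms intervals. Assembly rates scored in interphase cells by particle tracking, before treatment and again after compound wash-out (POST).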
# T98G cells [8] = assay: cell viability WST-1, T98G; assay type: cell-based; settings: Homo sapiens, 72 h, read-out: IC50, overall cell viability
# [9] = test system: tubulin (colchicine site); assay: [3H]colchicine binding to purified tubulin; settings: 5 μM compound; mean of n = 3
# CD1 mice = assay: maximal tolerated dose and dose range finding; assay type: in vivo, mouse; settings: bidaily i.p. 20 mg/kg, 5 days/week for 4 weeks
# Summary of the method: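 CD1 mice dosed i.p. at 5, 10, 20, 50, 100 or 150 mg/kg, or with the corresponding volume of no-drug formulation (vehicle). Monitored for signs of general distress. Regimen 2: 20 mg/kg i.p. bidaily, 5 days/week for 4 weeks.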
# S24 PD-glioma cells [10] = assay: tumor microtube; assay type: cell-based, human; settings: Y-27632 50 μM
# Summary of the method: (§1)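 GFP-expressing patient-derived S24 and BG5 glioma cells treated with increasing test-compound concentrations (e.g. 30 and 300 nM) or controls: DMSO 1% vehicle, Y-27632 50 μM, nocodazole 300 nM. Stained with Ho342/EthD2. TM number and length per cell quantified semi-automatically from immunofluorescence images via a machine learning-based workflow. Two-way ANOVA, Tukey post-test.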
# BG5 PD-glioma cells = assay: tumor microtube; assay type: cell-based, human; settings: Y-27632 50 μM
# Summary of the method: as §1
# S24 PD-glioma cells [11] = assay: cell death of S24 PD-glioma; assay type: cell-based, human; settings: Y-27632 50 mM (as printed in Figure S3), 24 h
# Summary of the method: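 GFP-expressing patient-derived S24 glioma cells treated alongside vehicle (DMSO 1%), then stained with Ho342 and EthD2 and imaged by fluorescence microscopy.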
compound,measurement,setting,value
"COC(=O)Nc1nc2ccc(C(=O)c3cccs3)cc2[nH]1 [NOC, nocodazole, reference compound]",reduction of cell viability,"MGG8 cells [1]; NOC 3 µM, WST-1",18%
same,effect on number of cells in S phase,MGG8 cells [2],reduce; also recorded: overall less active
same,effect on number of cells in S phase,"T98G cells [3]; NOC 3 μM, BrdU",Lack of response
"CCn1c2ccccc2c2cc(C(O)c3cccc4ncccc34)ccc21 (centres unmarked) [ST-401, (9‐ethyl‐9H‐carbazol‐3‐yl)(quinolin‐5‐yl)methanol]",MT disassembly (Δ release of free tubulin),tubulin,greater MT disassembly
same,time plasma levels remained above 250 nM,[4]; bidaily i.p. injections of 20 mg/kg,approximately 16 h
same,half-life,"[4]; mouse, brain, ip, 150 mg/kg",~360 min
same,concentration reached in brain,[4]; single i.p. 150 mg/kg,micromolar concentrations
same,concentration reached in brain,"[4]; single i.p. 20 and 5 mg/kg, 30 min",micromolar concentrations
same,plasma concentration,"[4]; three i.p. injections of 20 mg/kg separated by 8 and 16 h, over 24 h",above 250 nM
same,IC50,"MGG8 cells [1]; Homo sapiens, read-out: IC50, overall cell viability",14 nM
same,IC50,[5],23 to 69 nM
same,IC50,[6],24 to 47 nM
same,response on number of cells in S phase,"T98G cells [3]; 72 h, BrdU incorporation, concentration-response",absent
same,treated tumors that stopped growing despite ending the treatment,[7]; Regimen 2,approximately 50%
same,life-expectancy / survival of treated mice,"[7]; Regimen 2, n = 10 mice per arm",significant increase in average survival; also recorded: doubling
same,time without recurrence after ending treatment,[7]; tumors that stopped growing,≥ 28 days
same,IC50,COLO205 cells,38 nM
same,average survival,PDGFB-glioma; ST-401+RT arm,50 days
same,average survival,PDGFB-glioma; ST-401+TMZ arm,46 days
same,"effect on average median survival, single agent",PDGFB-glioma; ST-401 regimen 2,did not affect average median survival
same,enhancement of the therapeutic efficacy of RT,PDGFB-glioma; ST-401 regimen 2 + RT single dose 10-Gy,66%
same,enhancement of the therapeutic efficacy of TMZ,PDGFB-glioma; ST-401 regimen 2 + TMZ 50 mg/kg,60%
same,increase in mitotic figures versus control arm,"PDGFB-glioma; ST-401 regimen 2, H&E, end stage",69%
same,increase in tumor density (relative area of HA expression),"PDGFB-glioma; ST-401 regimen 2, semi-quantitative IHC",54%
same,tumor density by olig-2 immunostaining,PDGFB-glioma,increase
same,necrotic area,PDGFB-glioma,did not reach significance
same,time for MT assembly to reach initial rates after wash-out,"HCT116 cells; 100 nM, after wash-out",≤ 15 min
same,reduction in MT assembly rate,"HCT116 cells; 100 nM, interphase cells, compared to NOC 100 nM",milder reduction
same,inhibition of MT assembly,"HCT116 cells; 200 nM, within 15 min",completely and reversibly inhibited all MT assembly
same,IC50,T98G cells [8],36 nM
same,competition for [3H]colchicine binding to tubulin,[9],89%
same,adverse effects (Regimen 2),CD1 mice,did not trigger adverse effects
"Cn1nnc2c(C(N)=O)ncn2c1=O [TMZ, temozolomide, reference compound]",average median survival,"PDGFB-glioma; TMZ 50 mg/kg once per day, 5 days/week for 4 weeks, control 20 days",30 days
same,extension of average median survival,"PDGFB-glioma; TMZ 50 mg/kg once per day, 5 days/week for 4 weeks, versus control",50%
same,tumor density by olig-2 immunostaining,PDGFB-glioma,increase
same,necrotic area,PDGFB-glioma,unchanged
C[C@@H](N)[C@H]1CC[C@H](C(=O)Nc2ccncc2)CC1 [Y-27632],effect on TM length/cell,S24 PD-glioma cells [10],increased
same,effect on TM number/cell,S24 PD-glioma cells [10],increased
same,effect on TM length/cell,BG5 PD-glioma cells,increased
same,effect on TM number/cell,BG5 PD-glioma cells,increased
same,effect on cell death / viability,S24 PD-glioma cells [11],did not affect cell viability
